ChEMBL document CHEMBL1148012, “Synthesis, inhibition and binding of simple non-nitrogen inhibitors of monoamine transporters” (Bioorg Med Chem, 2007)

Legend:
[1] = molecular target: T1, Sodium-dependent dopamine transporter (Homo sapiens, UniProt Q01959); experiment: Displacement of [125I]RTI55 from human DAT expressed in COS1 cell membrane; type: cell membranes, COS-1
How it was run: (§1)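 Membranes from COS-1 cells stably transfected with hDAT or hSERT (pIRES, blasticidin selection), homogenised and washed, resuspended in PBSCM. Filtration onto PEI-soaked GF/B filters, scintillation counting.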

[2] = molecular target: T2, Sodium-dependent serotonin transporter (Homo sapiens, UniProt P31645); experiment: Displacement of [125I]RTI55 from human SERT expressed in COS1 cell membrane; type: cell membranes, COS-1; how it was run: as §1
[3] = molecular target: T3, Sodium-dependent noradrenaline transporter (Homo sapiens, UniProt P23975); experiment: Displacement of [125I]RTI55 from human NET expressed in COS1 cell membrane; type: cell membranes, COS-1
[4] = molecular target: T1, Sodium-dependent dopamine transporter; experiment: Inhibition of [3H]DA uptake in human DAT expressed in COS1 cell membrane; type: functional, cell-based, COS-1
How it was run: (§2)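 Intact COS-1 cells stably expressing hDAT, grown two days at 37 °C, washed in PBSCM pH 7.4. Drug dilutions preincubated 30 min, then 30–100 nM [3H]DA added with drug. Uptake 10 min at 20 °C, stopped by aspiration and washing. Accumulated radioactivity counted after solubilising cells in scintillant. IC50 determined.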

[5] = molecular target: T2, Sodium-dependent serotonin transporter; experiment: Inhibition of [3H]SER uptake in human SERT expressed in COS1 cell membrane; type: functional, cell-based, COS-1
How it was run: as §2, with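 “hSERT,” for “hDAT,”, “[3H]5-HT” for “[3H]DA”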

[6] = molecular target: T3, Sodium-dependent noradrenaline transporter; experiment: Inhibition of [3H]DA uptake in human NET expressed in COS1 cell membrane; type: functional, cell-based, COS-1

T1 sequence (Q01959 whole entry): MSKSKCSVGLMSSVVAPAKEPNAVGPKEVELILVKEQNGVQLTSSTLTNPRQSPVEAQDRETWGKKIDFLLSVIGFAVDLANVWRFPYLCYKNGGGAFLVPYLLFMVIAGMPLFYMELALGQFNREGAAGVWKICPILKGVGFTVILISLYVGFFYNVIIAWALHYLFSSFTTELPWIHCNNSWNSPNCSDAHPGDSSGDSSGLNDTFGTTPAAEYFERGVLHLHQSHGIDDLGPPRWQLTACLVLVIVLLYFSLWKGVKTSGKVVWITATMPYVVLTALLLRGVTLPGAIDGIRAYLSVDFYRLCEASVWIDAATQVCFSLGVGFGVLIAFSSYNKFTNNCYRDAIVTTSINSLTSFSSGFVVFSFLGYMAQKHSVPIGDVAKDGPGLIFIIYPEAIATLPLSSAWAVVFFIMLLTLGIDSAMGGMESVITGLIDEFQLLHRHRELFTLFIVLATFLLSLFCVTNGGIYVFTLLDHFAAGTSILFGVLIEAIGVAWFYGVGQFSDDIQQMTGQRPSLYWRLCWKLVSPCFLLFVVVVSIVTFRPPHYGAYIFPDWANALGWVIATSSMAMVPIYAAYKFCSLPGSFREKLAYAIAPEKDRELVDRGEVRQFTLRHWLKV
T3 sequence (P23975 whole entry): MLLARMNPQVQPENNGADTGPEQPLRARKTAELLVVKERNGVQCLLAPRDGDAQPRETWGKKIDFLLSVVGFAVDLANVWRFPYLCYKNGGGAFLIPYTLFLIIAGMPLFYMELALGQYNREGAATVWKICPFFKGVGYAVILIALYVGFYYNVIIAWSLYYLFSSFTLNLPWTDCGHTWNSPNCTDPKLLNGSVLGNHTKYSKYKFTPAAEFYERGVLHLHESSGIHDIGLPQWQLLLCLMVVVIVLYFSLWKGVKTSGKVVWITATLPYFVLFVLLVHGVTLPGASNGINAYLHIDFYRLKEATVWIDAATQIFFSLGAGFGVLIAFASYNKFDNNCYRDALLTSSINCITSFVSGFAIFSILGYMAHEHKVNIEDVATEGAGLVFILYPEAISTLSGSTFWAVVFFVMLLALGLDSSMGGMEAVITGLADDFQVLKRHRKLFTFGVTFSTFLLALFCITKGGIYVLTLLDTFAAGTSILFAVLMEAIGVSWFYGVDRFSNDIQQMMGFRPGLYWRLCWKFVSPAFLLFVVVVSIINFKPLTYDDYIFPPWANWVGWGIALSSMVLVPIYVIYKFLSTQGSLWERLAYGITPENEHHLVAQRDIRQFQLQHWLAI
T2 sequence (P31645 whole entry): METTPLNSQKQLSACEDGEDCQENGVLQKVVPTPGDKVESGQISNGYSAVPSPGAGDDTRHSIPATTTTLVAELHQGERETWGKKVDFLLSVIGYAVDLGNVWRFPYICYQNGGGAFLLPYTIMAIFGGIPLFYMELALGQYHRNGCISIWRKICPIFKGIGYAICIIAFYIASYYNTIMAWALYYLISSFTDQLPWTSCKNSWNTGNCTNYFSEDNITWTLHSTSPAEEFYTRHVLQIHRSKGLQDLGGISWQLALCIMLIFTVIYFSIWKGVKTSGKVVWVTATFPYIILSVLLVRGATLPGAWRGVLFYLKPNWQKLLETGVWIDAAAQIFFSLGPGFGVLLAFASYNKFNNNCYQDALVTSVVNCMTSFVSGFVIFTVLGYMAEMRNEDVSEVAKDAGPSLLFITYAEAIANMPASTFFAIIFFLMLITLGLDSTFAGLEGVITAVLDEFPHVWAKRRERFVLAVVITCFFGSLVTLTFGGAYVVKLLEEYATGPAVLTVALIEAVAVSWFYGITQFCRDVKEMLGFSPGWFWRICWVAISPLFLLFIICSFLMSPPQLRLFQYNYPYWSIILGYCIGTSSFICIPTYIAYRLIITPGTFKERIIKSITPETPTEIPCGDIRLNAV

Row | Compound | Ki [1] [µM] | Ki [2] [µM] | Ki [3] [µM] | Ki [4] [µM] | Ki [5] [µM] | Ki [6] [µM]
1 | COC(=O)[C@H]1[C@@H](c2ccc(I)cc2)C[C@H]2CC[C@@H]1N2C [IODINE 2BETA-CARBOMETHOXY-3BETA-(4 IODOPHENYL)-TROPANE] | 0.004 | 0.006 | 0.034 | 0.009 | 0.004 | 0.01
2 | COC(=O)C1=C(c2ccc(Cl)cc2)CCCCC1 | 15 | 706 | 84 | 2.2 | – | 20
3 | COC(=O)[C@@H]1CCCCC[C@@H]1c1ccc(C(C)(C)C)cc1 | 1140 | 1800 | 94 | – | – | –
4 | COC(=O)[C@@H]1CN(C)CC[C@H]1c1ccccc1 (racemic) | 17.4 | 46.7 | 36.3 | – | – | –
5 | COC(=O)C1=C(c2ccc(C(C)(C)C)cc2)CCCC1 | 605 | 2250 | 1100 | – | – | –
6 | COC(=O)C1=C(c2ccc(OC)cc2)CCC1 | 140 | 2690 | 550 | 6.3 | – | 1390
7 | COC(=O)[C@@H]1CCCCC[C@@H]1c1ccc(-c2ccccc2)cc1 | 313 | 73 | 51 | – | – | –
8 | COC(=O)[C@@H]1CCCC[C@@H]1c1ccc(C(C)(C)C)cc1 | 766 | 9120 | 675 | – | – | –
9 | COC(=O)C1=C(c2ccc(-c3ccccc3)cc2)CCCCC1 | 2 | 32 | 13 | 0.81 | – | 3.9
10 | COC(=O)C1=C(c2cccc(Cl)c2)CCC1 | 34 | 2240 | 470 | 3.3 | – | 285
11 | COC(=O)C1=C(c2ccc(Cl)cc2)CCC1 | 18 | 2840 | 420 | 2.1 | – | 178
12 | COC(=O)C1=C(c2ccc(C(C)(C)C)cc2)CCC1 | 302 | 1460 | 789 | – | – | –
13 | COC(=O)C1=C(c2ccc3ccccc3c2)CCCC1 | 12 | 109 | 81 | 1.5 | – | 10
14 | COC(=O)C1=C(c2ccc(Cl)c(Cl)c2)CCCC1 | 2.1 | 228 | 14 | 0.625 | – | 4.9
15 | COC(=O)[C@@H]1CCCC[C@@H]1c1ccc(OC(F)(F)F)cc1 | 1180 | 605 | 719 | – | – | –
16 | COC(=O)C1=C(c2ccc(Cl)cc2)CCCC1 | 85 | 1860 | 993 | 0.589 | – | 314
17 | COC(=O)[C@@H]1CN(C)CC[C@@H]1c1ccc(Cl)c(Cl)c1 (stereo in doubt; 3a) | 0.322 | – | 3.91 | – | – | –
18 | COC(=O)C1=C(c2ccc3ccccc3c2)CCCCC1 | 392 | 532 | 68 | – | – | –
19 | CCOC(=O)C1=C(c2cccc([N+](=O)[O-])c2)CCNC1 | 20.6 | 3 | 10 | – | – | –
20 | CCOC(=O)C1=C(c2ccc3ccccc3c2)CCNC1 | 0.079 | 0.44 | 0.268 | – | – | –
21 | COC(=O)[C@@H]1CCCC[C@@H]1c1ccc(-c2ccccc2)cc1 | 830 | 390 | 658 | – | – | –
22 | COC(=O)C1=C(c2ccc(O)cc2)CCCC1 | 231 | 573 | 675 | – | – | 499
23 | COC(=O)C1=C(c2ccc(C(F)(F)F)cc2)CCCC1 | 590 | 4710 | 2020 | – | – | –
24 | COC(=O)C1=C(c2ccc(C(C)=O)cc2)CCC1 | 335 | 296 | 240 | 49 | 1160 | 646
25 | COC(=O)C1=C(c2ccc(OC(F)(F)F)cc2)CCCC1 | 1660 | 4680 | 2540 | – | – | –

Row | Compound | Ki [1] [µM] | Ki [2] [µM] | Ki [3] [µM] | Ki [4] [µM] | Ki [5] [µM] | Ki [6] [µM]
26 | COC(=O)C1=C(c2ccc3ccccc3c2)CCC1 | 4.1 | 417 | 39 | 7 | – | 26
27 | COC(=O)C1=C(c2ccccc2)CCCC1 | 630 | 668 | 2500 | – | – | –
28 | COC(=O)C1=C(c2ccc(C(C)(C)C)cc2)CCCCC1 | 884 | 1040 | 62 | – | – | –
29 | COC(=O)C1=C(c2cccc([N+](=O)[O-])c2)CCCC1 | 239 | 28.7 | 121 | – | – | –
30 | COC(=O)[C@@H]1CN(C)CC[C@H]1c1ccc(I)cc1 (racemic) | 1.25 | 2.81 | 2.3 | – | – | –
31 | COC(=O)C1=C(c2cccc(Cl)c2)CCCCC1 | 22 | 463 | 85 | 3.78 | – | –
32 | COC(=O)c1ccccc1-c1ccc2ccccc2c1 | 4.06 | 620 | 46.7 | – | – | –
33 | COC(=O)C1=C(c2cccc(C(F)(F)F)c2)CCCC1 | 1050 | 5020 | 2110 | – | – | –
34 | COC(=O)[C@@H]1CCCC[C@@H]1c1cccc(C(F)(F)F)c1 | 569 | 1910 | 991 | – | – | –
35 | COC(=O)C1=C(c2cccc(N)c2)CCC1 | 875 | 1950 | 1320 | 121 | 2900 | 247
36 | COC(=O)C1=C(c2ccc([N+](=O)[O-])cc2)CCC1 | 6.54 | 1140 | 111 | – | – | –
37 | COC(=O)[C@@H]1CN(C)CC[C@@H]1c1ccccc1 (racemic) | 8.51 | 27 | 35.2 | – | – | –
38 | COC(=O)[C@@H]1CN(C)CC[C@@H]1c1ccc(Cl)c(Cl)c1 (stereo in doubt) | 59.4 | – | 41.6 | – | – | –
39 | COC(=O)[C@@H]1CCCC[C@@H]1c1ccc(C(F)(F)F)cc1 | 222 | 185 | 439 | – | – | –
40 | COC(=O)C1=C(c2ccc(OC(F)(F)F)cc2)CCC1 | 2650 | 3800 | 2880 | – | – | –
41 | COC(=O)[C@@H]1CN(C)CC[C@@H]1c1ccc(I)cc1 (racemic) | 0.323 | 0.287 | 0.855 | – | – | –
42 | COC(=O)C1=C(c2ccc(Cl)c(Cl)c2)CCC1 | 1.9 | 785 | 11 | 5.5 | – | 28
43 | COC(=O)[C@@H]1CCCC[C@@H]1c1ccccc1 | 975 | 1510 | 1360 | – | – | –
44 | CCOC(=O)C1=C(c2ccc(Cl)c(Cl)c2)CCNC1 | 0.922 | 0.217 | 2.5 | – | – | –
45 | COC(=O)C1=C(c2ccc(-c3ccccc3)cc2)CCCC1 | 264 | 841 | 215 | – | – | –
46 | C/C=C/C1=C(c2ccc(Cl)c(Cl)c2)CCCC1 | 11 | 381 | 255 | 42 | – | –
47 | COC(=O)C1=C(c2ccc(Cl)c(Cl)c2)CCCCC1 | 1.36 | 149 | 15 | 0.515 | – | 4.72
48 | COC(=O)C1=C(c2ccc(S(C)(=O)=O)cc2)CCC1 | – | 3390 | – | – | – | –
49 | COC(=O)C1=C(c2cccc(Cl)c2)CCCC1 | 22 | 1180 | 339 | 26 | – | 871
